# Assay results taken from ChEMBL document CHEMBL4257478, “Design, synthesis and evaluation of (R)-3-(7-(methyl(7H-pyrrolo[2,3-d]pyrimidin-4-yl)amino)-5-azaspiro[2.4]heptan-5-yl)-3-oxopropanenitrile as a JAK1-selective inhibitor” (Medchemcomm, 2018).
# Legend:
# [1] = biological target: Tyrosine-protein kinase JAK2 (Homo sapiens, UniProt O60674); assay: Inhibition of human JAK2 using KTFCGTPEYLAPEVRREPRILSEEEQEMFRDFDYIADWC as substrate after 40 mins in presence of [gamma-33P-ATP] by scintillation counting method
# [2] = organism: Homo sapiens; assay: Selectivity index, ratio of IC50 for human JAK2 to IC50 for human JAK1
# Outline: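 Kinase activity assays run as a commercial service at Km ATP; IC50 values fitted from concentration-response data; ratio of JAK2 to JAK1 IC50.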
# [3] = biological target: T1, Tyrosine-protein kinase JAK1 (Homo sapiens, UniProt P23458); assay: Inhibition of human JAK1 using GEEPLYWSFPAKKK as substrate after 40 mins in presence of [gamma-33P-ATP] by scintillation counting method
# [4] = biological target: T1, Tyrosine-protein kinase JAK1; assay: Inhibition of human JAK1 at 1 uM using GEEPLYWSFPAKKK as substrate after 40 mins in presence of [gamma-33P-ATP] by scintillation counting method relative to control
# T1 sequence (P23458 whole entry): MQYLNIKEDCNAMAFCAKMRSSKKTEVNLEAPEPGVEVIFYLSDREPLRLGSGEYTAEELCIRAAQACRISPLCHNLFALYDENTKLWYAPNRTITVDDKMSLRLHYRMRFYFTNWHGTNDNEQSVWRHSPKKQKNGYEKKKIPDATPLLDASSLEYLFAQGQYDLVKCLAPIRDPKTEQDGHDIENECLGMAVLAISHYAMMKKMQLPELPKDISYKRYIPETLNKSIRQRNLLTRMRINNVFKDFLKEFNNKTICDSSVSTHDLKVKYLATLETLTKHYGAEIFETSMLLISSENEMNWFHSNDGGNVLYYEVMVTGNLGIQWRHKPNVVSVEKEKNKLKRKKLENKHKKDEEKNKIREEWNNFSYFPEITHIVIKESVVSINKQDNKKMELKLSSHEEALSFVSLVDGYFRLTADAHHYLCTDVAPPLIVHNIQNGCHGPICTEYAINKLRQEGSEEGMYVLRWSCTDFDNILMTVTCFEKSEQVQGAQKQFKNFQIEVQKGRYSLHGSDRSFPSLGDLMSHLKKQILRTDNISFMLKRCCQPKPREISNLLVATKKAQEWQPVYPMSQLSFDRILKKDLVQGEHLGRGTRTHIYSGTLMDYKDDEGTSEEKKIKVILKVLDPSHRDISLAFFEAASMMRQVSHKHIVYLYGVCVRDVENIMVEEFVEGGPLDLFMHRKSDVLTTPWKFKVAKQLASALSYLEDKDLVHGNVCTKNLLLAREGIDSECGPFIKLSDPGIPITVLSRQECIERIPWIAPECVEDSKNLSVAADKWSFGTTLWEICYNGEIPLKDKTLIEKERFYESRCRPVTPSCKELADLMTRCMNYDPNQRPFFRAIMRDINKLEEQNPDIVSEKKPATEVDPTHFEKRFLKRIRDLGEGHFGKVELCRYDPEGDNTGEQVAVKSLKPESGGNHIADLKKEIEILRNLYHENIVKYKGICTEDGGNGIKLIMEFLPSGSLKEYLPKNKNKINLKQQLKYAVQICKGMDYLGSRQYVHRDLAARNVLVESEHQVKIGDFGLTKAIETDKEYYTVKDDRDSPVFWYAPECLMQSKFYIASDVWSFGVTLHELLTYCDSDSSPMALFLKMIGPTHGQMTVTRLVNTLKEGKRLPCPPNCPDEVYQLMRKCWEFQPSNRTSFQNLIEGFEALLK
# Chain of Tyrosine-protein kinase JAK2 (O60674 whole entry): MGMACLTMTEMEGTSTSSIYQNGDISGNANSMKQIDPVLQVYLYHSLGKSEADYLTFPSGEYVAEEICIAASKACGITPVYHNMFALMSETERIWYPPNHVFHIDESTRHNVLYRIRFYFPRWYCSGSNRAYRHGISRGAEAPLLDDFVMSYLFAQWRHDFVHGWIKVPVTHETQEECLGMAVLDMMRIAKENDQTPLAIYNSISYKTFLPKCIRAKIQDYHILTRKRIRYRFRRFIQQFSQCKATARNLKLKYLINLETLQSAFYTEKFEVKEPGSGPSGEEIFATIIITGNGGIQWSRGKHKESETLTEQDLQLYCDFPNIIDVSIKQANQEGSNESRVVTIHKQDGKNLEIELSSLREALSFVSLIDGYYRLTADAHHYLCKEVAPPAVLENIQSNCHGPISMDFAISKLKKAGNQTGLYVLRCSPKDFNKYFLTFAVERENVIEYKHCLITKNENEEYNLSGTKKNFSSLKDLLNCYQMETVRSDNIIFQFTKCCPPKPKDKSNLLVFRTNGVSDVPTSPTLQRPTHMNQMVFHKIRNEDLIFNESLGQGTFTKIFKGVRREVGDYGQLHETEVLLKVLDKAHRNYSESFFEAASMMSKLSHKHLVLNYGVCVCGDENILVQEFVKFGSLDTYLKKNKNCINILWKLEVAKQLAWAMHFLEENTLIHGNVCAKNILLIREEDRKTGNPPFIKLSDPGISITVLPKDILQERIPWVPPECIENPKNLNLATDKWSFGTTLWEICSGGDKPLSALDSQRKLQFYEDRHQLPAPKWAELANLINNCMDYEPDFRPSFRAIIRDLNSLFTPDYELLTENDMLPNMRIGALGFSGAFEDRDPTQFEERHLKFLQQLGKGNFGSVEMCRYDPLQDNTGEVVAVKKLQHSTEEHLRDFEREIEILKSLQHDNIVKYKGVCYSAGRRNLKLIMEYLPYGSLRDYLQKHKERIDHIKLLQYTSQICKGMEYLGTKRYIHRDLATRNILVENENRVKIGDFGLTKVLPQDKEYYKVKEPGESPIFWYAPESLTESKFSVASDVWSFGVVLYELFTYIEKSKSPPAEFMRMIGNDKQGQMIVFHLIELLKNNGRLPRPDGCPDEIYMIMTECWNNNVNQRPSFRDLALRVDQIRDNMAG
compound,measurement,setting,value
CN(c1ncnc2[nH]ccc12)[C@H]1CN(C(=O)c2ccco2)CC12CC2,IC50,[1],0.93 µM
same,Ratio IC50,[2],18
same,IC50,[3],0.053 µM
CN(c1ncnc2[nH]ccc12)[C@H]1CN(C(=O)C2CC2)CC12CC2,IC50,[1],1.2 µM
same,Ratio IC50,[2],7.1
same,IC50,[3],0.17 µM
CN(c1ncnc2[nH]ccc12)[C@H]1CN(C(=O)c2cccc(C#N)c2)CC12CC2,IC50,[1],7.4 µM
same,Ratio IC50,[2],74
same,IC50,[3],0.1 µM
CC(=O)NCC(=O)N1C[C@H](N(C)c2ncnc3[nH]ccc23)C2(CC2)C1,IC50,[1],16 µM
same,Ratio IC50,[2],31
same,IC50,[3],0.52 µM
CN(c1ncnc2[nH]ccc12)C1CN(C(=O)CC#N)CC12CC2 (racemic),inhibition,[4],95%
CN(c1ncnc2[nH]ccc12)[C@H]1CN(S(=O)(=O)c2ccccc2C#N)CC12CC2,IC50,[1],0.48 µM
same,Ratio IC50,[2],9.6
same,IC50,[3],0.05 µM
CN(c1ncnc2[nH]ccc12)[C@H]1CN(S(=O)(=O)c2ccc(C(F)(F)F)cc2)CC12CC2,IC50,[1],1.4 µM
same,Ratio IC50,[2],88
same,IC50,[3],0.016 µM
CN(c1ncnc2[nH]ccc12)C1CCN(C(=O)CC#N)CC1,inhibition,[4],49%
CC(C)CC(=O)N1C[C@H](N(C)c2ncnc3[nH]ccc23)C2(CC2)C1,IC50,[1],1.1 µM
same,Ratio IC50,[2],14
same,IC50,[3],0.077 µM
CN(c1ncnc2[nH]ccc12)[C@H]1CN(C(=O)NC2CCCCC2)CC12CC2,IC50,[1],4.4 µM
same,Ratio IC50,[2],64
same,IC50,[3],0.069 µM
COc1ccc(S(=O)(=O)N2C[C@H](N(C)c3ncnc4[nH]ccc34)C3(CC3)C2)cc1,IC50,[1],0.18 µM
same,Ratio IC50,[2],19
same,IC50,[3],0.0093 µM
CN(c1ncnc2[nH]ccc12)[C@H]1CN(C(=O)CN=[N+]=[N-])CC12CC2,IC50,[1],0.25 µM
same,Ratio IC50,[2],12
same,IC50,[3],0.021 µM
CN(c1ncnc2[nH]ccc12)[C@H]1CN(C(=S)CC#N)CC12CC2,IC50,[1],0.16 µM
same,Ratio IC50,[2],8
same,IC50,[3],0.02 µM
CN(c1ncnc2[nH]ccc12)[C@H]1CN(S(=O)(=O)c2ccc(C#N)cc2)CC12CC2,IC50,[1],1.1 µM
same,Ratio IC50,[2],110
same,IC50,[3],0.0098 µM
CC(C)S(=O)(=O)N1C[C@H](N(C)c2ncnc3[nH]ccc23)C2(CC2)C1,IC50,[1],0.13 µM
same,Ratio IC50,[2],6.5
same,IC50,[3],0.02 µM
N#CCC(=O)N1CCC(Oc2ncnc3[nH]ccc23)CC1,inhibition,[4],35%
N#CCC(=O)N1CCCC(COc2ncnc3[nH]ccc23)C1 (stereo not given),inhibition,[4],30%
CN(c1ncnc2[nH]ccc12)[C@H]1CN(S(=O)(=O)c2cccc([N+](=O)[O-])c2)CC12CC2,IC50,[1],0.0055 µM
same,Ratio IC50,[2],3.9
same,IC50,[3],0.0014 µM
CN(c1ncnc2[nH]ccc12)[C@H]1CN(S(=O)(=O)N2CCCCC2)CC12CC2,IC50,[1],0.15 µM
same,Ratio IC50,[2],10
same,IC50,[3],0.015 µM
CCCCNC(=O)N1C[C@H](N(C)c2ncnc3[nH]ccc23)C2(CC2)C1,IC50,[1],2.8 µM
same,Ratio IC50,[2],37
same,IC50,[3],0.075 µM
CN(c1ncnc2[nH]ccc12)[C@H]1CN(S(=O)(=O)c2ccc3ccccc3c2)CC12CC2,IC50,[1],0.15 µM
same,Ratio IC50,[2],8.8
same,IC50,[3],0.017 µM
CN(c1ncnc2[nH]ccc12)[C@H]1CN(C(=O)Nc2ccc(Cl)cc2Cl)CC12CC2,IC50,[1],4.7 µM
same,Ratio IC50,[2],39
same,IC50,[3],0.12 µM
CN(c1ncnc2[nH]ccc12)[C@H]1CN(C(=O)c2ccc(C#N)cc2)CC12CC2,IC50,[1],4.5 µM
same,Ratio IC50,[2],24
same,IC50,[3],0.19 µM
CN(c1ncnc2[nH]ccc12)[C@H]1CN(C(=O)Nc2cc(Cl)ccc2Cl)CC12CC2,IC50,[1],2.8 µM
same,Ratio IC50,[2],52
same,IC50,[3],0.054 µM
CN(c1ncnc2[nH]ccc12)[C@H]1CN(S(=O)(=O)c2ccccc2F)CC12CC2,IC50,[1],0.097 µM
same,Ratio IC50,[2],7.5
same,IC50,[3],0.013 µM
CN(c1ncnc2[nH]ccc12)[C@H]1CN(C(=S)Nc2cc(C(F)(F)F)cc(C(F)(F)F)c2)CC12CC2,IC50,[1],11 µM
same,Ratio IC50,[2],23
same,IC50,[3],0.47 µM
CN(c1ncnc2[nH]ccc12)[C@H]1CN(C(=O)c2cccc(C(F)(F)F)c2)CC12CC2,IC50,[1],11 µM
same,Ratio IC50,[2],26
same,IC50,[3],0.42 µM
CN(c1ncnc2[nH]ccc12)[C@H]1CN(S(=O)(=O)c2ccccc2)CC12CC2,IC50,[1],0.051 µM
same,Ratio IC50,[2],5.7
same,IC50,[3],0.009 µM
Cc1ccc(NC(=O)N2C[C@H](N(C)c3ncnc4[nH]ccc34)C3(CC3)C2)cc1Cl,IC50,[1],1.3 µM
same,Ratio IC50,[2],15
same,IC50,[3],0.085 µM
CN(c1ncnc2[nH]ccc12)[C@H]1CN(C(=O)Nc2cccc(Cl)c2Cl)CC12CC2,IC50,[1],1.3 µM
same,Ratio IC50,[2],18
same,IC50,[3],0.074 µM
CN(c1ncnc2[nH]ccc12)[C@H]1CN(S(=O)(=O)c2cccc(F)c2)CC12CC2,IC50,[1],0.0084 µM
same,Ratio IC50,[2],3
same,IC50,[3],0.0028 µM
CN(c1ncnc2[nH]ccc12)[C@@H]1CCCN(C(=O)CC#N)C1,inhibition,[4],99%
CNC(=O)CC(=O)N1C[C@H](N(C)c2ncnc3[nH]ccc23)C2(CC2)C1,IC50,[1],13 µM
same,Ratio IC50,[2],19
same,IC50,[3],0.67 µM
N#CCC(=O)N1C[C@H]2CCCN(c3ncnc4[nH]ccc34)[C@H]2C1,inhibition,[4],54%
CN(c1ncnc2[nH]ccc12)[C@H]1CN(C(=O)c2ccccc2C(F)(F)F)CC12CC2,IC50,[1],9.1 µM
same,Ratio IC50,[2],18
same,IC50,[3],0.5 µM
CN(c1ncnc2[nH]ccc12)[C@H]1CN(C(=O)Nc2ccc(F)cc2)CC12CC2,IC50,[1],1 µM
same,Ratio IC50,[2],43
same,IC50,[3],0.023 µM
CC(C)COC(=O)N1C[C@H](N(C)c2ncnc3[nH]ccc23)C2(CC2)C1,IC50,[1],1.2 µM
same,Ratio IC50,[2],35
same,IC50,[3],0.034 µM
CN(c1ncnc2[nH]ccc12)[C@H]1CN(S(=O)(=O)c2ccccc2[N+](=O)[O-])CC12CC2,IC50,[1],0.47 µM
same,Ratio IC50,[2],18
same,IC50,[3],0.026 µM
CC(=O)N1CCC(C(=O)N2C[C@H](N(C)c3ncnc4[nH]ccc34)C3(CC3)C2)CC1,IC50,[1],2.5 µM
same,Ratio IC50,[2],14
same,IC50,[3],0.18 µM
CCCS(=O)(=O)N1C[C@H](N(C)c2ncnc3[nH]ccc23)C2(CC2)C1,IC50,[1],0.036 µM
same,Ratio IC50,[2],5.2
same,IC50,[3],0.0069 µM
CN(c1ncnc2[nH]ccc12)[C@H]1CN(S(=O)(=O)N2CCOCC2)CC12CC2,IC50,[1],0.26 µM
same,Ratio IC50,[2],8.4
same,IC50,[3],0.031 µM
CN(c1ncnc2[nH]ccc12)[C@H]1CN(C(=O)Nc2ccccc2)CC12CC2,IC50,[1],0.42 µM
same,Ratio IC50,[2],35
same,IC50,[3],0.012 µM
CN(c1ncnc2[nH]ccc12)[C@H]1CN(S(=O)(=O)c2ccc([N+](=O)[O-])cc2)CC12CC2,IC50,[1],0.03 µM
same,Ratio IC50,[2],4.8
same,IC50,[3],0.0063 µM
CN(c1ncnc2[nH]ccc12)[C@H]1CN(C(=O)c2ccccc2)CC12CC2,IC50,[1],6.3 µM
same,Ratio IC50,[2],42
same,IC50,[3],0.15 µM
CN(c1ncnc2[nH]ccc12)[C@H]1CN(Cc2ccccc2)CC12CC2,IC50,[1],98 µM
same,Ratio IC50,[2],820
same,IC50,[3],0.12 µM
CCN1C[C@H](N(C)c2ncnc3[nH]ccc23)C2(CC2)C1,IC50,[1],30 µM
same,Ratio IC50,[2],21
same,IC50,[3],1.4 µM
CN(c1ncnc2[nH]ccc12)[C@H]1CN(C(=O)Nc2ccc(Cl)c(Cl)c2)CC12CC2,IC50,[1],1.3 µM
same,Ratio IC50,[2],33
same,IC50,[3],0.04 µM
CN(c1ncnc2[nH]ccc12)[C@H]1CN(C(=O)c2cccnc2)CC12CC2,IC50,[1],7.8 µM
same,Ratio IC50,[2],49
same,IC50,[3],0.16 µM
Cc1cccc(S(=O)(=O)N2C[C@H](N(C)c3ncnc4[nH]ccc34)C3(CC3)C2)c1,IC50,[1],0.066 µM
same,Ratio IC50,[2],5.5
same,IC50,[3],0.012 µM
CN(c1ncnc2[nH]ccc12)[C@H]1CN(S(=O)(=O)c2ccc(F)cc2)CC12CC2,IC50,[1],0.05 µM
same,Ratio IC50,[2],5.3
same,IC50,[3],0.0094 µM
CN(c1ncnc2[nH]ccc12)[C@H]1CN(C(=O)c2ccncc2)CC12CC2,IC50,[1],6.5 µM
same,Ratio IC50,[2],46
same,IC50,[3],0.14 µM
CCCCN1C[C@H](N(C)c2ncnc3[nH]ccc23)C2(CC2)C1,IC50,[1],15 µM
same,Ratio IC50,[2],65
same,IC50,[3],0.23 µM
CN(c1ncnc2[nH]ccc12)[C@H]1CN(C(=O)Nc2ccccc2-c2ccccc2)CC12CC2,IC50,[1],9.1 µM
same,Ratio IC50,[2],6.1
same,IC50,[3],1.5 µM
CC(C)C(=O)N1C[C@H](N(C)c2ncnc3[nH]ccc23)C2(CC2)C1,IC50,[1],2.8 µM
same,Ratio IC50,[2],16
same,IC50,[3],0.17 µM
